According to ChEMBL document CHEMBL1122615, “Design and synthesis of naltrexone-derived affinity labels with nonequilibrium opioid agonist and antagonist activities. Evidence for the existence of different mu receptor subtypes in different tissues” (J Med Chem, 1984):
pIC50: −log10 of the molar value. Several values for one entry are separate records, joined by “and”; a condition that tells them apart may be missing. Equal entries are not always repeated.

How the values were obtained:
[1] = target: Kappa-type opioid receptor (Homo sapiens) (UniProt P41145); assay: Compound was tested for irreversible antagonist activity at kappa receptor by determining by ileal response to ethylketazocine after 30 min incubation at 20 nM; assay type: functional
[2] = species: Cavia porcellus; assay: (§1) Compound was tested for persistent effect, percent inhibition of twitch that is not reversed by >=20 washings following 30 -min incubation at 200 nM; assay type: functional
[3] = target: Mu-type opioid receptor (Homo sapiens) (UniProt P35372); assay: Compound was tested for irreversible antagonist activity at mu receptor by determining by ileal response to morphine after 30 min incubation at 20 nM; assay type: functional
[4] = species: Cavia porcellus; assay: The agonist potency in the guinea pig ileal longitudinal muscle preparation (GPI) was determined relative to morphine as control; assay type: functional, Muscle tissue
[5] = species: Cavia porcellus; assay: Compound was tested for persistent effect, percent inhibition of twitch that is not reversed by >=20 washings following 30 -min incubation at 20 nM; assay type: functional
[6] = target: Mu-type opioid receptor (Homo sapiens) (UniProt P35372); assay: Compound was tested for irreversible antagonist activity at mu receptor by determining by MVD response to DADLE after 30 min incubation at 20 nM; assay type: functional
[7] = target: Kappa-type opioid receptor (Homo sapiens) (UniProt P41145); assay: Irreversible antagonist activity at kappa receptor as ileal response to ethylketazocine after 30 min incubation at 20 nM; assay type: functional
[8] = target: Mu-type opioid receptor (Homo sapiens) (UniProt P35372); assay: Compound was tested for irreversible antagonist activity at mu receptor by determining by MVD response to DADLE after 30 min incubation at 10 nM; assay type: functional
[9] = target: Mu-type opioid receptor (Homo sapiens) (UniProt P35372); assay: Irreversible antagonist activity at mu receptor by determining by ileal response to morphine after 30 min incubation at 20 nM; assay type: functional
[10] = target: Mu-type opioid receptor (Mus musculus) (UniProt P42866); assay: Irreversible antagonist activity at mouse vas deferens mu receptor against DADLE after 30 min at 200 nM; assay type: functional, tissue-based
[11] = species: Mus musculus; assay: (§2) The agonist potency was assessed by measuring the inhibition of contraction at a single concentration (200 nM).; assay type: functional
[12] = target: Mu-type opioid receptor (Homo sapiens) (UniProt P35372); assay: Compound was tested for irreversible antagonist activity at mu receptor by determining by MVD response to morphine after 30 min incubation at 200 nM; assay type: functional
[13] = species: Mus musculus; assay: Compound was tested for persistent effect, percent inhibition contraction that is not reversed significantly by >=20 washings following a 30 min incubation at 20 nM.; assay type: functional
[14] = target: Kappa-type opioid receptor (Homo sapiens) (UniProt P41145); assay: Compound was tested for irreversible antagonist activity at kappa receptor by determining by ileal response to ethylketazocine after 30 min incubation at 10 nM; assay type: functional
[15] = target: Kappa-type opioid receptor (Homo sapiens) (UniProt P41145); assay: Compound was tested for irreversible antagonist activity at kappa receptor by determining by ileal response to ethylketazocine after 30 min incubation at 200 nM; assay type: functional
[16] = species: Mus musculus; assay: Compound was tested for persistent effect, percent inhibition contraction that is not reversed significantly by >=20 washings following a 30 min incubation at 3 nM.; assay type: functional
[17] = species: Cavia porcellus; assay: as §1; assay type: functional; remark: listed apart in the source
[18] = target: Mu-type opioid receptor (Homo sapiens) (UniProt P35372); assay: Compound was tested for irreversible antagonist activity at mu receptor by determining by MVD response to DADLE after 30 min incubation at 3 nM; assay type: functional
[19] = target: Mu-type opioid receptor (Homo sapiens) (UniProt P35372); assay: Compound was tested for irreversible antagonist activity at mu receptor by determining by ileal response to morphine after 30 min incubation at 200 nM; assay type: functional
[20] = target: Mu-type opioid receptor (Homo sapiens) (UniProt P35372); assay: Compound was tested for irreversible antagonist activity at mu receptor by determining by ileal response to morphine after 30 min incubation at 10 nM; assay type: functional
[21] = species: Mus musculus; assay: as §2; assay type: functional; remark: listed apart in the source
[22] = target: Mu-type opioid receptor (Homo sapiens) (UniProt P35372); assay: Compound was tested for irreversible antagonist activity at mu receptor by determining by MVD response to morphine after 30 min incubation at 100 nM; assay type: functional
[23] = The relative rate (to beta FNA) in the reaction of Michael acceptors with cysteine at pH 7.4 at 25 degree Celsius in the presence of 13 fold excess cysteine was reported for half-life.; assay type: ADME
Outline: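 Reaction with a 13-fold excess of cysteine at pH 7.4, 25 °C under rapid stirring; aliquots quenched by acidification to pH 1 at timed intervals. Remaining compound quantified by reversed-phase HPLC (UV 254 nm, internal standard), four intervals in duplicate. Half-life taken from the slope of log amount remaining vs time; rate expressed relative to β-FNA.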

[24] = target: Kappa-type opioid receptor (Homo sapiens) (UniProt P41145); assay: Compound was tested for irreversible antagonist activity at kappa receptor by determining by ileal response to ethylketazocine after 30 min incubation at 1000 nM; assay type: functional
[25] = target: Mu-type opioid receptor (Homo sapiens) (UniProt P35372); assay: Compound was tested for irreversible antagonist activity at mu receptor by determining by ileal response to morphine after 30 min incubation at 1000 nM; assay type: functional
[26] = target: Mu-type opioid receptor (Homo sapiens) (UniProt P35372); assay: Compound was tested for irreversible antagonist activity at mu receptor by determining by MVD response to DADLE after 30 min incubation at 100 nM; assay type: functional
[27] = target: Mu-type opioid receptor (Homo sapiens) (UniProt P35372); assay: Compound was tested for irreversible antagonist activity at mu receptor by determining by MVD response to ethylketazocine after 30 min incubation at 200 nM; assay type: functional
[28] = target: Mu-type opioid receptor (Homo sapiens) (UniProt P35372); assay: Compound was tested for irreversible antagonist activity at mu receptor by determining by MVD response to Morphine after 30 min incubation at 200 nM; assay type: functional
[29] = target: Mu-type opioid receptor (Homo sapiens) (UniProt P35372); assay: Compound was tested for irreversible antagonist activity at mu receptor by determining by MVD response to morphine after 30 min incubation at 20 nM; assay type: functional
[30] = target: Mu-type opioid receptor (Homo sapiens) (UniProt P35372); assay: Compound was tested for irreversible antagonist activity at mu receptor by determining by MVD response to DADLE after 30 min incubation at […]; assay type: functional
[31] = species: Cavia porcellus; assay: Evaluated for the inhibition concentration in the guinea pig ileal longitudinal muscle preparation (GPI); assay type: functional, Muscle tissue

Sequence of Kappa-type opioid receptor (Homo sapiens) (P41145 whole entry): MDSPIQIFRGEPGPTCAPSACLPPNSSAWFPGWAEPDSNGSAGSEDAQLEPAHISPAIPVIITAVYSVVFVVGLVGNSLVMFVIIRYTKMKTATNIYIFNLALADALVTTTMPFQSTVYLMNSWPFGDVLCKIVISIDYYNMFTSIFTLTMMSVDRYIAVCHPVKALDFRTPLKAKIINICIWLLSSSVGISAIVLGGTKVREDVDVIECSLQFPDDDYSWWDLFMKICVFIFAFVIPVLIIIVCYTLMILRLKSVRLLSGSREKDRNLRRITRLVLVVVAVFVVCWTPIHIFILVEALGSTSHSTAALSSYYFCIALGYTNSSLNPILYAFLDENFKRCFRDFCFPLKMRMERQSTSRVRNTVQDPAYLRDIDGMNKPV
Sequence of Mu-type opioid receptor (Homo sapiens) (P35372 whole entry): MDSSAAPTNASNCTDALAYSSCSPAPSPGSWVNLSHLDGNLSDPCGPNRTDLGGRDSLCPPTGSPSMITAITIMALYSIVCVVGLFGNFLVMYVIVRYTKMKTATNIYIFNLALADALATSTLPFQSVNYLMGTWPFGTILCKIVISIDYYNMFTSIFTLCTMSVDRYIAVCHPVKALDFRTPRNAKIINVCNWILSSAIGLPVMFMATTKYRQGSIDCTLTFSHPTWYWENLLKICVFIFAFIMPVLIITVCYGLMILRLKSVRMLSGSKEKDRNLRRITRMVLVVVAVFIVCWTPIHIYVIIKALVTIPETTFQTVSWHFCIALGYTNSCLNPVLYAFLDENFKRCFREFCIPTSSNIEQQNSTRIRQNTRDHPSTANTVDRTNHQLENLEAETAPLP
Sequence of Mu-type opioid receptor (Mus musculus) (P42866 whole entry): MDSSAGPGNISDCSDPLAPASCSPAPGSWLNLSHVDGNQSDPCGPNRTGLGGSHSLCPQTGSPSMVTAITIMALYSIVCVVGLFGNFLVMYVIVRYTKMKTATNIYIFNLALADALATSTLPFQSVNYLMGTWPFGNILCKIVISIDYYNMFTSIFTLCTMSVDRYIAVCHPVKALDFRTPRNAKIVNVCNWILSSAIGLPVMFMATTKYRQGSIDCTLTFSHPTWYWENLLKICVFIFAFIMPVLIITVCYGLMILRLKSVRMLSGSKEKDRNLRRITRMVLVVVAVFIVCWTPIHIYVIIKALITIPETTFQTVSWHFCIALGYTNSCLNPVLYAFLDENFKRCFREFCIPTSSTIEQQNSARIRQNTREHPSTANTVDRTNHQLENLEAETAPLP

Compound: COC(=O)CCC(=O)N[C@@H]1CCC2(O)C3Cc4ccc(O)c5c4C2(CCN3CC2CC2)C1O5 (stereo not given in full)
- Ratio [1]: 1
- Inhibition [2]: 10%
- Ratio [3]: 0.92
- Potency [4]: 5.3

Compound: O=C(N[C@@H]1CCC2(O)C3Cc4ccc(O)c5c4C2(CCN3CC2CC2)C1O5)C(=O)c1ccccc1 (stereo not given in full)
- Inhibition [5]: 22%
- Ratio [6]: 0.51
- Potency [4]: 24
- Ratio [7]: 0.93
- Ratio [8]: 0.56
- Ratio [9]: 1.48
- Ratio [10]: 0.87
- Agonist potency [11]: 51
- Ratio [12]: 6.5
- Inhibition [13]: 44%

Compound: 6beta-[(Chloromercuri)acetamido]-17-(cyclopropyl-methyl)-4,5alpha-epoxy-3,14-duhydroxymorphinan Methanesulphonate [listing 1 of 2 here]
- Ratio [14]: 0.74
- Ratio [3]: 1.2
- Potency ([4]; Muscle tissue): 50
- Ratio [7]: 1
- Ratio [15]: 1.3
- inhibition [16]: 20%
- inhibition [17]: 26%
- Ratio [18]: 1.1
- Ratio [19]: 4.2
- Ratio [10]: 2.6 and 0.9
- Ratio [20]: 0.75
- Ratio [12]: 0.57
- Potency [21]: 54 nM

Compound: COC(=O)/C=C/C(=O)N[C@@H]1CC[C@@]2(O)[C@H]3Cc4ccc(O)c5c4[C@@]2(CCN3CC2CC2)[C@H]1O5
- Ratio [22]: 3.9
- Potency [4]: 5
- Ratio [7]: 1
- Relative rate [23]: 1
- Ratio [9]: 6
- Ratio [24]: 1.3
- Ratio [10]: 1.1
- Ratio [25]: 18.8
- Ratio [12]: 10.6
- Ratio [26]: 1.8

Compound: O=C(CN1C(=O)C=CC1=O)N[C@@H]1CCC2(O)C3Cc4ccc(O)c5c4C2(CCN3CC2CC2)C1O5 (stereo not given in full)
- Ratio [27]: 0.71
- Inhibition [2]: 59%
- Inhibition [5]: 21%
- Ratio [28]: 30
- Potency [4]: 0.6
- Ratio [7]: 0.71
- Ratio [15]: 0.92
- Relative rate [23]: 450
- Ratio [9]: 1.5
- Ratio [19]: 3.3
- Ratio [10]: 1.8
- Agonist potency [11]: 240 nM

Compound: C#CC(=O)N[C@@H]1CCC2(O)C3Cc4ccc(O)c5c4C2(CCN3CC2CC2)C1O5 (stereo not given in full)
- Inhibition [5]: 53%
- Ratio [6]: 1.06
- Ratio [29]: 5
- Potency [4]: 56
- Ratio [7]: 0.84
- Ratio [9]: 2.6
- Ratio [10]: 1.3
- Ratio [30]: 1.5
- Inhibition [13]: 50%

Compound: 6beta-[(Chloromercuri)acetamido]-17-(cyclopropyl-methyl)-4,5alpha-epoxy-3,14-duhydroxymorphinan Methanesulphonate [listing 2 of 2 here]
- pIC50 [31]: 6.52

Compound: COC(=O)C=CC(=O)N[C@@H]1CCC2(O)C3Cc4ccc(O)c5c4C2(CCN3CC2CC2)C1O5 (stereo not given in full)
- Relative rate [23]: 0.5
